Compound activity: PubChem BioAssay, several laboratories
MEX-5 binding – C. elegans MEX-5 TCR-2 RNA binding activity; Q9XUB2; MEX-5/FITC-TCR2 RNA binding, fluorescence polarization; stronger effect = lower value; activity score (negative = inhibition of binding), % at 10 µM; actives 0.38% (n = 300,000); AID 1832;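 active = inhibition past about -25% in most replicates, and total fluorescence under double the plate's negative control median, limit read from the data; inconclusive = replicates evenly split on the limit, or fluorescence at least double controls; inactive = too little inhibition in most replicates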;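 note: 0% = DMSO and -100% = 5 µM competing unlabeled TCR2 RNA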
Target sequence (Q9XUB2 whole entry, looked up): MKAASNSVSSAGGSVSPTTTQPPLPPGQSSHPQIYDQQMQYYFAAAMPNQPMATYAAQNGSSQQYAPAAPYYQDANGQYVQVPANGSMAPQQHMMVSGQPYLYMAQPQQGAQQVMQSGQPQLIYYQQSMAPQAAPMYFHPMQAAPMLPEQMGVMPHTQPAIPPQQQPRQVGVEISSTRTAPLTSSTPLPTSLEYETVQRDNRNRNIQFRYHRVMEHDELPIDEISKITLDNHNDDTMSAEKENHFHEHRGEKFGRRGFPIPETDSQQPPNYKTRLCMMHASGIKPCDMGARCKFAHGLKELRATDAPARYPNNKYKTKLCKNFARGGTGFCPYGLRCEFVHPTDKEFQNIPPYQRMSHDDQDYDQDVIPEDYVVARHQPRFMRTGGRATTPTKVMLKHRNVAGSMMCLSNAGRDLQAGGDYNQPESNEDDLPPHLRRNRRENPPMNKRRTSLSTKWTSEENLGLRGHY
RanGTP-Imp inh – inhibitors of RanGTP-importin-beta interaction, primary screen, biochemical, FRET, CFP-Ran, YFP-importin-beta, homogeneous; cell-free CFP-Ran/YFP-importin-beta FRET ratio; inhibition, % (concentration not given with the values); actives 1.1% (n = 300,000);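 active = more than half of the replicate wells show a fall in the fluorescence ratio signal beyond about 16%, limit read from the data, passing the limit was not always enough; inconclusive = exactly half of the replicate wells pass the set limit; inactive = fewer than half of replicates pass the limit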;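 note: 0% = DMSO wells and 100% = Ran loaded with GDP instead of GTP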
KLK7 zymogen act – proKLK7 (human) activation, primary screen. purified proKLK7, EDANS-DABCYL substrate fluorescence; 100% is mature enzyme control, 0% vehicle. activation, % at 7 µM. actives 0.9% (n = 370,000);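 active = activation above the mean of all tested compounds plus 3 SD, computed per campaign excluding outliers beyond control limits, cut at about 13% in these data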
Runt-CBFb FRET – inhibitors of human RUNX1 Runt domain binding to CBFb; Q01196+Q13951; inhibition, % at 20 µM; actives 0.46% (n = 220,000); Cerulean-Runt/Venus-CBFb FRET ratio 530/480, 1 h;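 active = inhibition over about 50% at 20 µM in the single-dose screen, limit read from the data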;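 note: 0% = DMSO wells and 100% = excess unlabeled CBFb competitor control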
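Measured by: fluorescence energy transfer, 422 nm excitation, 530/480 nm emission; test system: Cerulean-tagged RUNX1 Runt domain (FRET donor) fusion protein; buffer or medium: Tris pH 7.5 buffer with BSA; compound: one dose, 20 µM compound, 1% DMSO; times: two 1 h room-temperature incubations shielded from light; benchmarks: unlabeled CBFb 5 µM, positive control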
Runt-SMMHC FRET – blocks binding of human RUNX1 Runt domain to CBFb-SMMHC; actives 0.74% (n = 220,000); AID 1434; Q01196+Q13951; inhibition, % at 20 µM; Cerulean-Runt/Venus-CBFb-SMMHC FRET ratio 530/480, 1 h;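 active = mean inhibition across duplicate retests at 20 µM reaching about 50%, limit read from the data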;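 note: 0% = DMSO wells and 100% = wells with excess untagged CBFb-SMMHC; inhibitors lower the FRET ratio by blocking Runt binding to CBFb-SMMHC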
YIC FRET counter – counter-screen YIC FRET for RanGTP-importin-beta inhibitors; shares compounds with RanGTP-Imp inh; Purified YIC probe, intramolecular FRET ratio YFP/CFP; IC50, µM; actives 40% (n = 1,000);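 active = fitted half-maximal inhibitory concentration no more than tenfold above the top dose tested; inconclusive = flat fit with 30 to 70% activity, or poor fit; inactive = half-maximal concentration beyond tenfold above the top dose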
* hit, by the source's call; ? = inconclusive; · = not tested or not shown. This is a sample that favours compounds with a hit; in the whole collection about 2.1% have one here.

SMILES | MEX-5 binding | RanGTP-Imp inh | KLK7 zymogen act | Runt-CBFb FRET | Runt-SMMHC FRET | YIC FRET counter
COc1ccc(NC(=O)c2cc(-c3cc(C)cc(F)c3)n[nH]2)cc1OC | · | · | -0.6 | · | · | ·
CCc1c(C)nc(SCC(N)=O)c(C#N)c1C | 1.1 | -12.4 | 0.7 | 0.1 | -4.2 | ·
COC(=O)c1cc(-c2c(C)oc3cc(O)ccc3c2=O)c(C)o1 | -0.3 | -2.3 | -12.2 | -0.8 | 0.5 | ·
CCOC(=O)c1c(NC(=O)CSc2nnc3c(n2)[nH]c2ccc(F)cc23)sc(C(C)=O)c1C | · | · | 0.7 | -5.4 | -6.6 | ·
CCOc1ccc(-n2c(N)c(C(=O)NCc3ccco3)c3nc4ccccc4nc32)cc1 | 1.6 | 25.1* | · | 34.7 | 86.0* | 20.8*
Cc1ccc(C(=O)NCc2ccco2)cc1S(=O)(=O)N1CCOCC1 | -3.9 | 25.2* | 0.1 | · | -11.1 | >50
CCS(=O)(=O)c1ccc(S(=O)(=O)CC)s1 | -2.4 | 36.1* | 0.4 | -1.2 | -0.5 | >50
COc1ccc(C)cc1NC(=O)CCS(=O)(=O)c1cc2c(cc1Cl)NC(=O)CO2 | 1.7 | 0.1 | 0.0 | · | · | ·
COc1ccccc1CNC(=O)COC(=O)Cc1ccc(Cl)cc1 | 0.2 | 16.9* | -0.6 | 0.4 | -5.1 | >50
Cc1c(CCC(=O)NC2CC2)c(=O)oc2c(C)c(O)ccc12 | -9.7 | 27.1* | · | · | · | 19.9*
C[C@H]1CC[C@]2(O[C@H](CCO)C[C@H](O)[C@H]2O)O1 | -2.7 | 1.3 | -0.4 | · | · | ·
CN1CCCN(C(=O)Cc2c(Cl)cccc2Cl)c2nc3ccccc3nc21 | 0.8 | 21.7* | -1.4 | 48.3 | 53.7* | 27.8*
CN(C)CCCN(C(=O)c1ccc(Br)s1)c1nc2cc3c(cc2s1)OCCO3 | 0.1 | 22.5* | -2.0 | · | · | >50
CCOC(=O)/C(C#N)=C1/C=Nc2ccccc2N1 | -10.5 | 26.6* | 0.3 | -8.5 | -33.3 | >26
CC(C)CCNC(=O)C(c1ccco1)N(Cc1ccc(F)cc1)C(=O)c1snc(C(N)=O)c1N (centres undefined) | -2.3 | 28.7* | -0.1 | -1.8 | -0.5 | >50
CCN(CC)Cc1c(O)ccc2c1O/C(=C\C=C\c1ccccc1)C2=O | -7.2 | -50.0 | -2.8 | -346.9 | -154.3 | ·
O=C(/C=C/c1cccs1)Nc1ccc([N+](=O)[O-])cc1 | -2.0 | 18.8* | -0.5 | -6.0 | -0.5 | >50
C[C@@H](NC(=O)[C@@H]1CCCN1C(=O)[C@@H]1CCCN1C(=O)c1cccc2ccccc12)c1ccccc1 | · | · | -0.1 | · | · | ·
C[C@@H]1CN([C@H](C)CO)C(=O)c2cccc(NC(=O)c3ccc(-c4nccs4)cc3)c2O[C@@H]1CN(C)CC1CC1 | · | · | · | · | · | >50
CCCc1cc(NCCCN2CCOCC2)n2c(nc3ccccc32)c1C#N | 1.9 | 13.5 | -11.3 | 12.5 | 61.5 | ·
O=c1[nH][nH]c2c1[C@H](c1ccc(F)cc1)O[C@H](CCc1ccccc1)C2 | · | · | -0.1 | · | · | ·
CC(C)c1ccc(NC(=O)C2(C)Cc3c(-c4ccc5c(c4)OCO5)ccnc3O2)cc1 (centres undefined) | · | · | -0.5 | · | · | ·
N#C/C(=C(/O)CSc1ccccn1)c1nc2ccccc2s1 | -1.4 | 20.7* | -1.8 | 6.6 | -0.6 | >50
Cc1c(C(=O)O)sc(S(=O)(=O)N2CCN(C(=O)Cc3ccccc3Cl)CC2)c1C(=O)O | · | · | -0.2 | · | · | ·
COc1ccc(NC(=O)CC2SC(N3CCOCC3)=NC2=O)cc1OC (centres undefined) | · | · | 0.2 | · | · | ·
CC(C)NC(=O)/C(C#N)=C/c1ccc(N(C)C)o1 | ? | 40.8* | 0.9 | -9.1 | -20.3 | 6.38*
COc1ccc(Br)cc1S(=O)(=O)n1ccnc1C | -0.4 | 1.3 | 0.3 | -0.5 | 7.6 | ·
O=c1c2ccccc2sc2ccc(C#CC3(O)CCCCC3)cc12 | 2.4 | 30.2* | -2.4 | · | · | 21.8*
Cn1c(=O)[nH]c2c(Br)nccc21 | · | · | 0.4 | · | · | ·
C=CCn1c(SCCOc2ccc(OC)cc2)nnc1C(CO)NC(=O)c1ccc(OC)cc1 (centres undefined) | 1.7 | 19.2* | 1.0 | 2.0 | -4.6 | >50
